Assay results reported in PubChem BioAssay AID651787 (The Scripps Research Institute Molecular Screening Center, 2012).
Screen size: about 2,400 compounds; about 1,200 (50%) were called active.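 The calls were made as follows: active = activation above the run cutoff, the mean activation over all tested wells plus 3 SD (cut at about 12% in these data); inactive = the rest.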 So high a share suggests a set chosen from earlier hits. A selection follows.

assay: calcium rise in parental Ga16 cells – cell-based, fluorescence, CHO-Ga16 parental line, counter-screen for hTAAR1 agonist project (AID 651787); details: Fluo-8 calcium fluorescence, at 3 µM, hits give high values, normalized to maximal ATP response, DMSO zero
Summary of the method: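 Test system: CHO-Gα16 parental cells without hTAAR1. Amount: 750 cells in each well. Incubation: 17-24 h seeding, dye 75 min 37 °C, 30 min RT. Measured by: Fluo-8 calcium-dye fluorescence. Evaluation: % activation from peak-to-basal fluorescence ratio, DMSO to ATP scale. Control set: DMSO (0%) and EC100 ATP (100%).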

| Compound | activation |
| --- | --- |
| NCC(O)c1ccc(O)cc1 (centres undefined) | 1.74% (inactive) |
| CCC(=NCCc1ccccc1)c1c(O)n(C2CCCCC2)c(=O)[nH]c1=O | 4.36% (inactive) |
| CC(Cc1ccccc1)NC=O (centres undefined) | 6.88% (inactive) |
| c1ccc(CCNC2CCCCCC2)cc1 | 0.13% (inactive) |
| O=C1NC(=O)N(Cc2ccco2)C(=O)/C1=C\c1ccc(-c2ccc(F)cc2)o1 | 21.1% (active) |
| Clc1ccc2nc3c(c(-c4ccccc4)c2c1)CNCC3 | 3.65% (inactive) |
| COc1ccc(Br)cc1CNCCc1cccc(Cl)c1 | 17.7% (active) |
| Cc1cccc(N2C(=O)NC(=O)/C(=C\c3cnn(-c4ccccc4)c3)C2=O)c1 | 25.1% (active) |
| CCCCC(=O)N/N=C/c1c(O)n(CC)c(=S)n(CC)c1=O | 90.1% (active) |
